Each block holds one compound with its values, some of them ahead of it. Active and inactive are the calls of the source. The calls are words filed in the database; no cut-off is given here.
Assays:
[1] = Stability of the compound in phosphate buffered saline at pH 7.4 assessed as compound hydrolysis at 100 uM after 24 hrs by UV-Vis spectrophotometric analysis; format: physicochemical; settings: buffer, pH 7.4, 24 h
Summary of the method: (§1)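 Compound at 100 μM dissolved in PBS pH 7.4 or in minimal essential medium. UV-Vis spectra of freshly prepared and 24-h aged solutions kept at ambient temperature were compared.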

[2] = Half-life in RPMI media at 100 uM; format: physicochemical
[3] = Stability of the compound in minimal essential medium assessed as compound hydrolysis at 100 uM within 24 hrs by UV-Vis spectrophotometric analysis
[4] = Drug metabolism in RPMI media assessed as equilibrium hydrolysis constant at 100 uM; format: physicochemical
[5] = Stability of the compound in minimal essential medium assessed as compound hydrolysis at 100 uM at pH 7.4 after 24 hrs by UV-Vis spectrophotometric analysis; summary of the method: as §1
ARPE-19 [6] = experiment: Cytotoxicity against human ARPE19 cells assessed as reduction in cell viability at 100 uM after 72 hrs by CellTiter-blue assay relative to control; format: cell-based; settings: arpe-19, 72 h
Summary of the method: (§2)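 Inherent toxicity tested on ARPE-19 cells. Compounds at concentrations up to 100 μM for 72 h. Viability read by CellTiter Blue assay.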

[7] = Stability of the compound in aqueous solvent at 500 uM after 24 hrs in presence of H2O2 by 1H-NMR spectroscopic analysis; format: physicochemical; settings: buffer
ARPE-19 [8] = experiment: Cytoprotective activity against H2O2-induced toxicity in human ARPE19 cells pretreated for 5 hrs followed by H2O2 addition after 19 hrs by CellTiter-blue assay; format: functional, cell-based
Summary of the method: (§3)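 ARPE-19 human retinal pigment epithelial cells pre-incubated 5 h with a range of compound concentrations, then given H2O2 at 200 μM. Viability read 19 h after peroxide addition by CellTiter Blue. Expressed as percent of untreated control (100%).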

[9] = Drug level treated with BSIH in DMSO assessed as metabolite formation at 100 uM at pH 7.4 after overnight incubation in presence of H2O2 by UV-vis spectrometric analysis
[10] = Stability of the compound in phosphate buffered saline assessed as parent compound remaining at 100 uM at pH 7.4 after 20 mins by UV-vis spectrophotometric analysis; format: physicochemical; settings: read-out: Stability
[11] = Stability of the compound in phosphate buffered saline assessed as parent compound remaining at 500 uM at pH 7.4 after 20 mins by UV-vis spectrophotometric analysis; format: physicochemical; settings: read-out: Stability
[12] = Stability of the compound in phosphate buffered saline at pH 7.4 assessed as compound hydrolysis at 100 uM within 20 mins by UV-Vis spectrophotometric analysis; format: physicochemical; settings: buffer, pH 7.4, 20 min
[13] = Stability of the compound in phosphate buffered saline at pH 7.4 assessed as compound hydrolysis at 100 uM up to 24 hrs by UV-Vis spectrophotometric analysis; format: physicochemical; settings: buffer, pH 7.4, 24 h; summary of the method: as §1
[14] = Drug level treated with BSIH assessed as metabolite formation at 500 uM after 24 hrs in presence of H2O2 by 1H-NMR spectroscopic analysis
ARPE-19 [15] = experiment: Cytotoxicity against human ARPE19 cells assessed as reduction in cell viability up to 100 uM after 72 hrs by CellTiter-blue assay; format: cell-based; settings: arpe-19, 72 h; summary of the method: as §2
[16] = Stability of the compound in Britton-Robinson buffer at pH 8 assessed as parent compound remaining at 100 uM by UV-vis spectrometric analysis; format: physicochemical; settings: read-out: Stability
[17] = Stability of the compound in aqueous solvent assessed as parent compound remaining at 100 uM after 24 hrs in presence of H2O2 by 1H-NMR spectrometric method; format: physicochemical; settings: aqueous solvent with H2O2; read-out: Stability
[18] = Stability of the compound in D2O/5% DMSO-d6 assessed as parent compound remaining at 500 uM after 1 hr by 1H-NMR spectroscopic analysis; format: physicochemical; settings: read-out: Stability
[19] = Drug metabolism in DMSO-d6 assessed as formation of hydrazone proton at 10 mM by 1H-NMR spectroscopic analysis; format: physicochemical; settings: 10000 µM
[20] = Drug metabolism in DMSO-d6 assessed as formation of pinacol boronic ester form of BSIH at 10 mM by 1H-NMR spectroscopic analysis; format: physicochemical; settings: 10000 µM
[21] = Drug metabolism in phosphate buffered saline at pH 7.4 assessed as formation of salicylaldehyde by measuring retention time at 100 uM after 24 hrs in presence of H2O2 by LC-MS analysis; format: physicochemical; settings: buffer, pH 7.4, 24 h
[22] = Stability of the compound in minimal essential medium assessed as compound hydrolysis at 100 uM at pH 7.4 within 20 mins by UV-Vis spectrophotometric analysis
[23] = Drug metabolism in D2O/5% DMSO-d6 assessed as pinacol dissociation by measuring formation of boronic acid form of BASIH at 500 uM after 1 hr by 1H-NMR spectroscopic analysis; format: physicochemical
[24] = Drug metabolism in phosphate buffered saline at pH 7.4 assessed as formation of SIH by measuring elution time at 100 uM after 24 hrs in presence of H2O2 by LC-MS analysis; format: physicochemical; settings: buffer, pH 7.4, 24 h
[25] = Stability of the compound in Britton-Robinson buffer at pH 4 assessed as parent compound remaining at 100 uM by UV-vis spectrometric analysis; format: physicochemical; settings: read-out: Stability
[26] = Drug metabolism in phosphate buffered saline at pH 7.4 assessed as formation of isoniazid by measuring elution time at 100 uM after 24 hrs in presence of H2O2 by LC-MS analysis; format: physicochemical; settings: buffer, pH 7.4, 24 h
[27] = Drug metabolism in phosphate buffered saline at pH 7.4 assessed as equilibrium hydrolysis constant measured at 1 min interval for 20 mins by UV-vis spectrophotometric method; format: physicochemical; settings: buffer, pH 7.4, 20 min
[28] = Drug metabolism in D2O/5% DMSO-d6 assessed as formation of hydrazone proton at 500 uM after 1 hr by 1H-NMR spectroscopic analysis; format: physicochemical
[29] = Stability of the compound in minimal essential medium assessed as compound hydrolysis at 100 uM at pH 7.4 up to 24 hrs by UV-Vis spectrophotometric analysis; summary of the method: as §1
[30] = Stability of the compound in Britton-Robinson buffer at pH 2 assessed as parent compound remaining at 100 uM by UV-vis spectrometric analysis; format: physicochemical; settings: read-out: Stability
[31] = Stability of the compound in Britton-Robinson buffer at pH 12 assessed as parent compound remaining at 100 uM by UV-vis spectrometric analysis; format: physicochemical; settings: read-out: Stability
[32] = Stability of the compound in Britton-Robinson buffer at pH 6 assessed as parent compound remaining at 100 uM by UV-vis spectrometric analysis; format: physicochemical; settings: read-out: Stability
[33] = Drug metabolism in D2O/5% DMSO-d6 assessed as formation of aldehyde proton of salicylaldehyde at 500 uM after 1 hr by 1H-NMR spectroscopic analysis; format: physicochemical
[34] = Stability of the compound in Britton-Robinson buffer at pH 10 assessed as parent compound remaining at 100 uM by UV-vis spectrometric analysis; format: physicochemical; settings: read-out: Stability
ARPE-19 [35] = experiment: Cytoprotective activity against H2O2-induced toxicity in human ARPE19 cells up to 100 uM pretreated for 5 hrs followed by H2O2 addition after 19 hrs by CellTiter-blue assay; format: functional, cell-based; summary of the method: as §3

Structure (SMILES): O=Cc1ccccc1O [SALICYLADEHYDE]
- Drug metabolism [14]: Metabolite detected
- Activity (ARPE-19 [8]): Dose-dependent effect
- Activity (ARPE-19 [15]): Non-Toxic

Structure (SMILES): NNC(=O)c1ccncc1 [ISONIAZID]
- Drug metabolism [14]: Metabolite detected
- Activity (ARPE-19 [35]): inactive
- Activity (ARPE-19 [15]): Non-Toxic

Structure (SMILES): O=Cc1ccccc1B(O)O
- Activity (ARPE-19 [8]): Dose-dependent effect
- Activity (ARPE-19 [15]): Non-Toxic

Further lines, with some results ahead:

- Stability [1]: Stable
- half-life at 100 µM [2]: 2.7 h
- K [4]: 5 ×10⁻⁴ M
- Stability [7]: Stable
Structure (SMILES): O=C(N/N=C/c1ccccc1O)c1ccncc1 [SALINAZID]
- Stability [3]: Unstable
- Stability [5]: Unstable
- Activity (ARPE-19 [6]): 30%
- Activity (ARPE-19 [8]): Dose-dependent effect
- Drug metabolism [9]: Metabolite detected

- remaining at 20 min, 100 µM [10]: 68%
- remaining at 20 min, 500 µM [11]: 84%
- Stability [12]: Unstable
- Stability [13]: Stable
Structure (SMILES): O=C(N/N=C/c1ccccc1B(O)O)c1ccncc1

- remaining at 100 µM [16]: 65%
- remaining at 24 h, 100 µM [17]: 25%
- remaining at 1 h, 500 µM [18]: 80%
- Drug metabolism [19]: 8.79 ppm
- Drug metabolism [20]: 1.34 ppm
- Retention_time [21]: 12 min
- Stability [12]: Unstable
- Drug metabolism [23]: 1.03 ppm
- Time [24]: 13 min
- remaining at 100 µM [25]: 26%
- Time [26]: 2 min
- Stability [13]: Stable
- K [27]: 1.5 ×10⁻⁵ M
- Drug metabolism [28]: Metabolite_Notdetected
- remaining at 100 µM [30]: 9%
- remaining at 100 µM [31]: 50%
- remaining at 100 µM [32]: 36%
- Drug metabolism [33]: 9.9 ppm
- remaining at 100 µM [34]: 67%
Structure (SMILES): CC1(C)OB(c2ccccc2/C=N/NC(=O)c2ccncc2)OC1(C)C
- Stability [22]: Unstable
- Stability [29]: Stable
- Activity (ARPE-19 [8]): Dose-dependent effect
- Activity (ARPE-19 [15]): Non-Toxic

From ChEMBL document CHEMBL4052786, “The hydrolytic susceptibility of prochelator BSIH in aqueous solutions” (Bioorg Med Chem Lett, 2017)
